Data reported in BindingDB's records for doi:10.1021/jm0310986 (Serono Pharmaceutical Research Institute, 2005).

Target: Mitogen-activated protein kinase 10 (Rattus norvegicus, UniProt P49187)
Test: Inhibition of rat c-Jun N-terminal kinase 3
How it was run: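 GST-JNK3 was preactivated overnight at room temperature with GST-JNKK2 and ATP-γ-S, then dialysed. The enzyme (0.5 µg) was incubated with biotinylated GST-c-Jun (1 µg) and 2 µM ³³P-γ-ATP in 50 mM Tris-HCl pH 8.0, 10 mM MgCl₂, 1 mM DTT and 100 µM NaVO₄ for 120 min at room temperature. Reaction stopped with EDTA; phosphorylation detected by streptavidin SPA beads and scintillation counting. Values from triplicates.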

Sequence of Mitogen-activated protein kinase 10 (P49187 whole entry): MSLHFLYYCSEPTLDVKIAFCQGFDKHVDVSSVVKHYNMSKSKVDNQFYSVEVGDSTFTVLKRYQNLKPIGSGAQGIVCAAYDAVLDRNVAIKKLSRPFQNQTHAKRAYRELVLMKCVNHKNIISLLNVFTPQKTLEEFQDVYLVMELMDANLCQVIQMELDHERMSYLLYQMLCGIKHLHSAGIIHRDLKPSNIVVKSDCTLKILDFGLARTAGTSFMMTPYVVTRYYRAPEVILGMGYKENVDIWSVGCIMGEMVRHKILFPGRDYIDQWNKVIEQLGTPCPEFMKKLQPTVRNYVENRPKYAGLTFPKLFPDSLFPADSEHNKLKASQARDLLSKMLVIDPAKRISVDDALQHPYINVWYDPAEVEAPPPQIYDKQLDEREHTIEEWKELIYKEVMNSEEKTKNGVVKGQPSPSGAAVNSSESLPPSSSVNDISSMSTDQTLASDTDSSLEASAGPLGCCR

First: CCOC(=O)C(c1ccnc(Cl)n1)c1nc2ccccc2s1 (stereo not drawn) [[3H-Benzothiazol-(2Z)-ylidene]-(2-chloro-pyrimidin-4-yl)-acetic acid ethyl ester]
Second: N#CC(c1ccnc(Cl)n1)c1nc2ccccc2s1 (stereo not drawn) [(2Z)-1,3-benzothiazol-2(3H)-ylidene(2-chloropyrimidin-4-yl)acetonitrile]
The IC50 of the first is higher: > 5 µM for the first, 0.25 µM for the second.

`N#CC(c1ccnc(NCc2nnn[nH]2)n1)c1nc2ccccc2s1` (stereo not drawn) [[3H-Benzothiazol-(2Z)-ylidene]-{2-[(1H-tetrazol-5-ylmethyl)-amino]-pyrimidin-4-yl}-acetonitrile] and `CCCNc1nccc(C(C#N)c2nc3ccccc3s2)n1` (stereo not drawn) [[3H-Benzothiazol-(2Z)-ylidene]-(2-propylamino-pyrimidin-4-yl)-acetonitrile] cannot be ordered by IC50: > 5 µM for the first, > 5 µM for the second.

`Cc1cc(C(C#N)c2nc3ccccc3s2)nc(Cl)n1` (stereo not drawn) [(2Z)-1,3-benzothiazol-2(3H)-ylidene(2-chloro-6-methylpyrimidin-4-yl)acetonitrile] and `N#CC(c1cccc(Cl)n1)c1nc2ccccc2s1` (stereo not drawn) [(2Z)-1,3-benzothiazol-2(3H)-ylidene(6-chloropyridin-2-yl)acetonitrile] cannot be ordered by IC50: > 5 µM for the first, > 5 µM for the second.

`CCCN(CCC)c1nccc(C(C#N)c2nc3ccccc3s2)n1` (stereo not drawn) [[3H-Benzothiazol-(2Z)-ylidene]-(2-dipropylamino-pyrimidin-4-yl)-acetonitrile] and `N#CC(c1ccncn1)c1nc2ccccc2s1` (stereo not drawn) [(2Z)-1,3-benzothiazol-2(3H)-ylidene(pyrimidin-4-yl)acetonitrile] cannot be ordered by IC50: > 5 µM for the first, > 5 µM for the second.

`N#CC(c1ccnc(NCCc2ccc(F)cc2)n1)c1nc2ccccc2s1` (stereo not drawn) [[3H-Benzothiazol-(2Z)-ylidene]-{2-[2-(4-fluoro-phenyl)-ethylamino]-pyrimidin-4-yl}-acetonitrile] and `Cc1ccc(CCNc2nccc(C(C#N)c3nc4ccccc4s3)n2)cc1` (stereo not drawn) [[3H-Benzothiazol-(2Z)-ylidene]-[2-(2-p-tolyl-ethylamino)-pyrimidin-4-yl]-acetonitrile] cannot be ordered by IC50: > 5 µM for the first, > 5 µM for the second.

Compared with `N#CC(c1nc2ccccc2[nH]1)c1nc(Cl)ncc1Br` (stereo not drawn) [(5-Bromo-2-chloro-pyrimidin-4-yl)-(1,3-dihydro-benzoimidazol-2-ylidene)-acetonitrile], `N#CC(c1ccnc(NCCc2c[nH]cn2)n1)c1nc2ccccc2s1` (stereo not drawn) is lower in IC50: > 5 µM for the first, 0.08 µM for the second.

Going from `N#CC(c1ccnc(NCCc2ccc(Br)cc2)n1)c1nc2ccccc2s1` (stereo not drawn) [[3H-Benzothiazol-(2Z)-ylidene]-{2-[2-(4-bromo-phenyl)-ethylamino]-pyrimidin-4-yl}-acetonitrile] to `N#CC(c1ccnc(NCCc2ccc(N)cc2)n1)c1nc2ccccc2s1` (stereo not drawn) [{2-[2-(4-Amino-phenyl)-ethylamino]-pyrimidin-4-yl}-[3H-benzothiazol-(2Z)-ylidene]-acetonitrile], the IC50 falls from > 5 µM to 0.08 µM.

First: N#CC(c1ccnc(NCCc2ccccn2)n1)c1nc2ccccc2s1 (stereo not drawn) [[3H-Benzothiazol-(2Z)-ylidene]-[2-(2-pyridin-2-yl-ethylamino)-pyrimidin-4-yl]-acetonitrile]
Second: N#CC(c1ccnc(NCCc2ccccc2)n1)c1nc2ccccc2s1 (stereo not drawn) [[3H-Benzothiazol-(2Z)-ylidene]-(2-phenethylamino-pyrimidin-4-yl)-acetonitrile]
The IC50 of the first is lower: 0.25 µM for the first, > 5 µM for the second. The first is the more potent here.

`N#CC(c1ccnc(NCCc2cccc(Cl)c2)n1)c1nc2ccccc2s1` (stereo not drawn) [[3H-Benzothiazol-(2Z)-ylidene]-{2-[2-(3-chloro-phenyl)-ethylamino]-pyrimidin-4-yl}-acetonitrile] and `N#CC(c1ccnc(NCCc2ccc(Cl)c(Cl)c2)n1)c1nc2ccccc2s1` (stereo not drawn) [[3H-Benzothiazol-(2Z)-ylidene]-{2-[2-(3,4-dichloro-phenyl)-ethylamino]-pyrimidin-4-yl}-acetonitrile] cannot be ordered by IC50: > 5 µM for the first, > 5 µM for the second.
